Measurements reported in PubChem BioAssay AID2247 (Johns Hopkins Ion Channel Center, 2010).
Hit rate of the full screen: of about 300,000 compounds, about 1,200 (0.4%) were called active.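 How the source made its calls: active means B-score over 3 SD under the library average, no early fluorescence shift, positive overall ratio signal; inactive means the rest.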 The list comes from a sample in which actives are over-represented; it also holds similar structures and randomly drawn compounds.

target: Short transient receptor potential channel 4 (Mus musculus) (UniProt Q9QUQ5); assay: inhibitors of mouse TRPC4 channel, primary screen, Fluo4 calcium, HEK293 TRPC4beta/mu-opioid cells (AID 2247); conditions: DAMGO-evoked Fluo4 calcium flux, at 10 µM; stronger effect = lower value
Sequence (Q9QUQ5 whole entry, looked up): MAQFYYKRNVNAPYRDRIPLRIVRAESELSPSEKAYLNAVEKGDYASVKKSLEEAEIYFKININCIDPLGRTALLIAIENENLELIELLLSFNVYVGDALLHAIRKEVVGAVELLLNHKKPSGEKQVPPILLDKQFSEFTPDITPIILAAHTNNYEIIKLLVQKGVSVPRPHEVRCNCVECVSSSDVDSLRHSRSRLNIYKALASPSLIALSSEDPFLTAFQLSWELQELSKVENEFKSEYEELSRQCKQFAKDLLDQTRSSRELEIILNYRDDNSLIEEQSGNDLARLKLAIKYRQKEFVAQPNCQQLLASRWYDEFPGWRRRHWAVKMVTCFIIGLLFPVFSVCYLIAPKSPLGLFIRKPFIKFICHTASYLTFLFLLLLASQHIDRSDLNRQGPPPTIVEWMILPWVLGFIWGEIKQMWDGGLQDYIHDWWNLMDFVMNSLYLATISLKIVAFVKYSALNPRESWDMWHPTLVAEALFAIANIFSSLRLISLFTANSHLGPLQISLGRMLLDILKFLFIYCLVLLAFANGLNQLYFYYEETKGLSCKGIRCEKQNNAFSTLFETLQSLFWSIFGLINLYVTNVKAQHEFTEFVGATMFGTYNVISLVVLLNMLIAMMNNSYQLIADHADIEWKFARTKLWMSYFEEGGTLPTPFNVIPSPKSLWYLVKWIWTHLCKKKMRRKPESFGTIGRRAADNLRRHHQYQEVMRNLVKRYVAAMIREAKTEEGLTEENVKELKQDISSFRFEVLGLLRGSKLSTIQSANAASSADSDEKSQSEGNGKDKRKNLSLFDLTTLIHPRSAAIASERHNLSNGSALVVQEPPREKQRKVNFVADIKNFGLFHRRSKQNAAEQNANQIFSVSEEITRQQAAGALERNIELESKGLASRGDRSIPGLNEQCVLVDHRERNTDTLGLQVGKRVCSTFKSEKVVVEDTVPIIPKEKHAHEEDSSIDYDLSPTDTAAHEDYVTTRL
Summary of the method: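 Material: HEK293 cells with stable TRPC4beta plus mu-opioid receptor expression; probe or stimulus: DAMGO in two steps, submaximal then maximal; technique: Fluo4 calcium fluorescence by kinetic imaging, 5 s 1 Hz baseline; measure: integrated fluorescence ratio relative to baseline, converted to per-well B score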

Row | Structure (SMILES) | B-score
1 | CN(CC(=O)Nc1cccc(F)c1)C(=O)C1=COCCO1 | inactive
2 | CCOC(=O)C1CCN(Cc2ccc(-c3ccccc3)cc2)CC1 | inactive
3 | C=C(C)COc1ccc(-c2n[nH]c(C)c2-c2ccccc2)c(O)c1 | inactive
4 | O=C(c1cccc(C(=O)N2CCN(c3ccc(F)cc3)CC2)c1)N1CCN(c2ccc(F)cc2)CC1 | -8 (active)
5 | COc1ccc(-n2cc(CNC3CCOCC3)c(-c3cccc(F)c3)n2)cc1 | inactive
6 | CN1CCNC(=O)C1CC(=O)N1CC=C(c2ccc(F)cc2)CC1 (stereo unspecified) | inactive
7 | CCOC(=O)c1cc(C)nc(S(C)(=O)=O)c1C#N | inactive
8 | COc1cc(CN2CCCC(C(=O)c3ccc(SC)cc3)C2)cc(Cl)c1O (stereo unspecified) | inactive
9 | Nc1ccc(OCC(O)C[n+]2ccc(CCS(=O)(=O)[O-])cc2)cc1 (stereo unspecified) | inactive
10 | N#CCCCn1c(O)c(N=NC(=O)C(O)c2ccccc2)c2ccccc21 (stereo unspecified) | inactive
11 | COc1cc(-c2nnc(NC(=O)C3=COCCO3)o2)cc(OC)c1OC | inactive
12 | CSc1ccc(/C=N\NC(=O)CC(=O)NC(C)C)cc1 | -8 (active)
13 | c1ccc(COc2ccccc2CNCc2cccnc2)cc1 | inactive
14 | CC1C(=O)N2CCCc3cc(S(=O)(=O)NCc4ccc(F)cc4)cc1c32 (stereo unspecified) | inactive
15 | COc1ccc(-n2ncc3c(N4CCc5ccccc54)ncnc32)cc1 | -7 (active)
16 | COc1ccc(CN2CCCC(C(=O)c3ccc(Cl)cc3)C2)cc1Cn1cncn1 (stereo unspecified) | -7 (active)
17 | Cc1cccc(NS(=O)(=O)c2ccc(C)c(C(N)=O)c2)c1 | inactive
18 | CC(=O)NC1CC2CCCC(C1)N2CC(=O)Nc1ccccc1 (stereo unspecified) | inactive
19 | O=C(Cn1ncc2c3ccccc3n(Cc3ccccc3)c2c1=O)NCc1ccccn1 | inactive
20 | Fc1ccccc1COc1cccc2cccnc12 | inactive
21 | CC(=O)Nc1ccc(NC(=O)COc2ccccc2C(=O)Nc2cccc(Cl)c2Cl)cc1 | inactive

Row | Structure (SMILES) | B-score
22 | NC1=NC[C@@H](Cc2ccc(O)cc2)N1CC1CCCCC1 | inactive
23 | CC(C)c1ccc(S(=O)(=O)N2CCN(C(=O)CN3C(=O)NC(C)(c4ccccc4)C3=O)CC2)cc1 (stereo unspecified) | inactive
24 | CC(C)Sc1ncnc2c1cnn2-c1ccccc1 | inactive
25 | O=S(=O)(/C=C/c1ccccc1)N1CCNCC1 | inactive
26 | CCn1c(COc2cccc(OC)c2)nnc1SCC(=O)N1CCOCC1 | inactive
27 | Cn1c(=O)c2c(nc(OCc3cccnc3)n2Cc2ccccc2)n(C)c1=O | inactive
28 | O=C(O)c1ccccc1C(=O)Nc1ccccc1[N+](=O)[O-] | inactive
29 | COc1cc(C(F)(F)F)nc2c(Br)c(C(C)(C)C)nn12 | -6 (active)
30 | CCOc1ccc2nc(N3CCCN(C(=O)Nc4ccccc4C)CC3)c(C#N)cc2c1 | inactive
31 | N=c1c2c3c(sc2ncn1N)CCCC3 | inactive
32 | CCc1ccc(NC(=O)CN2CCC(C(=O)c3ccc(OC)cc3)CC2)cc1 | inactive
33 | NC(=O)c1c(NC(=O)CSc2nc(N)cc(=O)[nH]2)sc2c1CCCC2 | inactive
34 | CSCCNCc1cn(-c2ccc(F)cc2F)nc1-c1ccccc1C | -7 (active)
35 | COc1cc(CNC2CCCCC2)c(Br)cc1OC1CCCC1 | inactive
36 | O=C(CCN1CCc2ccccc2C(O)(c2ccccc2)C1)c1ccc2c(c1)OCCO2 (stereo unspecified) | -7 (active)
37 | Cc1onc(-c2c(Cl)cccc2Cl)c1C(=O)c1c[nH]c(C(=O)NC2CC2)c1 | inactive
38 | Cc1ccc(-c2nn(-c3cccc(F)c3)cc2CNCCc2ccncc2)o1 | inactive
39 | Clc1ccc(-c2ncc3ccccn23)c(Cl)c1 | inactive
40 | NS(=O)(=O)c1ccc(NC(=S)Nc2ccc(Br)c(Cl)c2)cc1 | inactive
41 | COc1cccc(CNc2nc(C(F)(F)F)nc3ccccc23)c1 | inactive
